TRPC6 activator: mouse TRPC6 channel activators, primary screen, cell-based, HEK293, membrane potential dye; Short transient receptor potential channel 6 (Mus musculus), Q61143; HEK293-TRPC6 membrane potential dye fluorescence; hits give high values; B-score at 10 µM; hit rate 0.13% among 310,000; AID 2550, 2010;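 active = B-score of the integrated fluorescence ratio above library mean plus 3 SD, and starting fluorescence ratio within library mean plus 5 SD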;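 note: higher score means more depolarization so channel activation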
Target sequence (Q61143 whole entry, looked up): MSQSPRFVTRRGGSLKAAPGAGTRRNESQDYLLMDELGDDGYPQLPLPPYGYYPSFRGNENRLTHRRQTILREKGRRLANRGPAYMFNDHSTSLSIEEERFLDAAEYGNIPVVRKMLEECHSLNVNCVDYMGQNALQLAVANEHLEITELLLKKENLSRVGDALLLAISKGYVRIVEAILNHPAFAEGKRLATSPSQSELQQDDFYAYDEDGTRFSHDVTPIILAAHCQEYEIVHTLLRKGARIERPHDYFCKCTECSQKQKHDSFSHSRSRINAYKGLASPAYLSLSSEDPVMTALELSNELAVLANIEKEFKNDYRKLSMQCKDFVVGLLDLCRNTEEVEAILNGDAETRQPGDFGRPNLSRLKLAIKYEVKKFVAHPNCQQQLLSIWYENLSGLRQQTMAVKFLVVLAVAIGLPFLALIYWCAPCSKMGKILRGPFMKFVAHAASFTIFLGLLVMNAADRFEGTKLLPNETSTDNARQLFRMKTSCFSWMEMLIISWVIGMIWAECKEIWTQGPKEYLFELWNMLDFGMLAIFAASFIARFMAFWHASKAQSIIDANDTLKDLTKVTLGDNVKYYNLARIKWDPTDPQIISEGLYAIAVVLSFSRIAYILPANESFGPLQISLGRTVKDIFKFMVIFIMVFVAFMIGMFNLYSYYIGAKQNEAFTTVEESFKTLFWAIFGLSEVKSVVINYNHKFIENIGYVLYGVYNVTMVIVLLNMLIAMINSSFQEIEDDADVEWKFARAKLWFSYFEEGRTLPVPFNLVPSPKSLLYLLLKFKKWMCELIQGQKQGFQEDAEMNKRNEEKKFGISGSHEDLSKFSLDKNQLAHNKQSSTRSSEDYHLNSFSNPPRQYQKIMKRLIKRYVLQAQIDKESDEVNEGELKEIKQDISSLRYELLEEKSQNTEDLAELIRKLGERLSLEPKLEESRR
TRPC4 agonist: activators of mouse TRPC4 channel, primary screen, Fluo4 calcium, HEK293 TRPC4beta/mu-opioid cells; Short transient receptor potential channel 4 (Mus musculus), Q9QUQ5; Fluo4 calcium fluorescence; hits give high values; B-score at 10 µM; hit rate 0.49% among 310,000; AID 2237, 2010;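 active = B-score above 5 SD of library B-scores, and initial fluorescence ratio not above library mean plus 5 SD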;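 note: positive B-score marks a calcium rise read as TRPC4 activation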
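Material: HEK293 stable line with TRPC4beta plus mu-opioid receptor; technique: Fluo4 calcium-sensitive dye fluorescence, kinetic, 1 Hz baseline; timing: Fluo4 dye loading 45 min at room temperature, 110 s recording; controls: assay buffer as low control, maximal DAMGO as high control; read-out: integrated baseline-normalised fluorescence ratio, converted to per-well B score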
TRPC4 block: inhibitors of mouse TRPC4 channel, primary screen, Fluo4 calcium, HEK293 TRPC4beta/mu-opioid cells; DAMGO-evoked Fluo4 calcium flux; hits give low values; B-score at 10 µM; hit rate 0.39% among 300,000;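 active = B-score over 3 SD under the library average, no early fluorescence shift, positive overall ratio signal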
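Signal: kinetic Fluo4 fluorescence imaging of calcium influx. Material: stable TRPC4beta/mu-opioid receptor HEK293 cells. Probe or stimulus: DAMGO in two steps, submaximal then maximal.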
TRPC4 potent: positive allosteric modulators of TRPC4, primary screen, cell-based, mouse TRPC4beta, HEK293 mu-opioid, Fluo-4 calcium | Short transient receptor potential channel 4 (Mus musculus), Q9QUQ5 | DAMGO EC20, Fluo-4 Ca2+ flux; hits give high values | B-score at 10 µM | hit rate 0.42% among 310,000 | AID 2227, 2009;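 active = B-score of calcium response area above 5 SD of library B-scores, with initial fluorescence ratio within 5 SD of library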;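 note: B-score of integrated fluorescence ratio over time as area under calcium response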
TRPC6 inh: mouse TRPC6 channel inhibitors, primary screen, cell-based, HEK293, membrane potential dye | hit rate 1.1% among 310,000 | ACh-evoked depolarization; hits give low values | AID 2553, 2010 | Short transient receptor potential channel 6 (Mus musculus), Q61143 | B-score at 10 µM;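 active = B-score under library mean minus 3 SD, initial fluorescence not abnormally high, positive integrated signal ratio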;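 note: B-score derived from integrated fluorescence ratio over the kinetic read; more negative B-score means stronger inhibition of depolarization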
TRPC4 sel inh 2: mouse TRPC4 off-target activity of TRPC6 inhibitors, second screen; hit rate 42% among 920; inhibition, % at 10 µM; HEK293 TRPC4/MOR, membrane potential dye fluorescence; channel activated by saturating DAMGO dose; shares compounds with TRPC6 inh; AID 2776;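 active = compounds whose fluorescence signal differed from control wells by over 3 SD, either direction, in both duplicate plates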
TRPC4 spec: mouse TRPC4 modulation by TRPC6 hits, confirmation, selectivity assay for TRPC6 inhibitor project, cell-based, HEK293 TRPC4/mu-opioid, membrane potential dye; activity change, negative = inhibition, % at 10 µM; hit rate 61% among 920; shares compounds with TRPC6 inh; membrane potential fluorescence;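 active = rise or fall in signal beyond 3 SD of buffer-only wells in both replicate plates, either sign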;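 note: integrated kinetic ratio of fluorescence range over baseline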
HEK293 MPD ctr 2-1: nonspecific membrane potential effects, parental HEK293, confirmation, counter-screen for TRPC6 inhibitor project, cell-based, second counter screen | shares compounds with TRPC6 inh | parental HEK293 membrane potential dye fluorescence; maximal acetylcholine challenge after compound addition | signal change vs control, % at 10 µM | hit rate 31% among 920;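 active = membrane potential signal moving either way by over 3 SD of the maximum-effect control, in both duplicate plates, meaning non-specific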
HEK293 MPD ctr-1: membrane potential modulation in parental HEK293, confirmation, counter-screen for TRPC6 inhibitor project, cell-based | shares compounds with TRPC6 inh | parental HEK293 membrane potential dye fluorescence | membrane potential signal change, % at 10 µM | hit rate 60% among 920 | AID 2780, 2010;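 active = membrane potential signal shifting up or down by more than 3 SD of buffer-only wells, on both duplicate plates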
HEK293 MPD ctr-2: parental HEK293 membrane potential modulation, confirmation, counter-screen for TRPC6 modulator project, cell-based; shares compounds with TRPC6 inh; membrane potential dye fluorescence; membrane potential signal change, % at 10 µM; hit rate 51% among 2,400; AID 488924, 2010;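 active = membrane potential signal moves up or down beyond 5 SD from buffer-only wells, on both duplicate plates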
HEK293 MPD ctr 2-2: parental HEK293 nonspecific activity of TRPC6 modulators, second screen | inhibition, % at 10 µM | shares compounds with TRPC6 inh | hit rate 14% among 2,400 | membrane potential dye fluorescence; after compound, maximal acetylcholine stimulation | AID 488926;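 active = membrane potential signal drops by more than 5 SD from the mean control signal, in both duplicate plates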;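 note: plate controls were acetylcholine ECmax control wells for no effect and buffer only wells for full effect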
TRPC4/MOR mod: TRPC4 modulation by TRPC6 hit compounds, confirmation, selectivity assay for TRPC6 modulator project, cell-based, HEK293 TRPC4/mu-opioid, membrane potential dye, mouse. shares compounds with TRPC6 inh. membrane potential fluorescence. percent change from control (negative = decrease, positive = increase), % at 10 µM. hit rate 69% among 2,400. AID 488927, 2010;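 active = membrane potential signal moved up or down beyond 5 SD of buffer control wells, in both duplicate plates, actives on both sides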;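 note: plate controls were assay buffer wells for no effect and DAMGO maximal-effect wells for full effect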
TRPC4 ctr inh 2: second selectivity test of TRPC6 modulators against mouse TRPC4. HEK293 TRPC4/mu-opioid, membrane potential dye fluorescence; stimulated with maximal-effect DAMGO. AID 488928. inhibition, % at 10 µM. shares compounds with TRPC6 inh. hit rate 55% among 2,400;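 active = drop in membrane potential signal beyond 5 SD of the control wells in both duplicate plates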;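 note: TRPC4 counter screen for TRPC6 hits run under conditions tuned for TRPC6 not TRPC4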
TRPC6 block conf: mouse TRPC6 channel inhibitors, confirmation, HEK293 cells, membrane potential dye, duplicate; shares compounds with TRPC6 inh; inhibition, % at 10 µM; hit rate 43% among 3,300; AID 488960, 2010; ACh-evoked depolarization;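 active = fluorescence ratio falls more than 5 SD below the full-stimulation control mean, in both duplicate runs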;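 note: integrated fluorescence ratio of peak minus minimum over baseline after agonist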
TRPC6 act confirm: mouse TRPC6 channel activators, confirmation, HEK293 cells, membrane potential dye, duplicate | shares compounds with TRPC6 inh | HEK293-TRPC6 membrane potential dye fluorescence, FDSS | activation, % at 10 µM | hit rate 11% among 2,800 | AID 488961, 2010;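 active = ratio signal rise beyond 5 SD above unstimulated control wells' mean, seen in both duplicate runs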;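 note: plate controls were buffer EC0 wells for no effect and acetylcholine ECmax response for full effect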
* marks the source's active call; other numbers are inactive results; i = inactive; / = no result given. An excerpt weighted towards active compounds, which were near 2.3% of everything screened.

SMILES | TRPC6 activator | TRPC4 agonist | TRPC4 block | TRPC4 potent | TRPC6 inh | HEK293 MPD ctr-2 | HEK293 MPD ctr 2-2 | TRPC4/MOR mod | TRPC4 ctr inh 2 | TRPC6 block conf | TRPC6 act confirm | others
COc1ccc(-c2[nH]n(-c3ccc([N+](=O)[O-])cc3)c(=O)c2C=NCc2ccccc2)cc1 | i | i | i | i | i | / | / | / | / | / | /
C/C(CC(=O)N(C(C)C)C(C)C)=N\NC(=O)COc1ccc(Br)cc1Br | i | i | i | i | i | / | / | / | / | / | /
COc1cccc(NC(=S)N(CCCN2CCCC2)Cc2cccn2Cc2ccc(Cl)cc2)c1 | i | i | i | i | -5.3* | i | i | i | 61.5%* | 48.5%* | i
COc1ccc(C(=O)N/C(=C\c2cn(C)c3ccccc23)C(=O)OCCN(C)C)cc1 | i | i | i | i | -6.08* | i | i | i | 53.0%* | 45.0%* | i
COc1cccc(-c2nc(NCCN3CCOCC3)c3ccccc3n2)c1O | i | i | i | i | i | / | / | / | / | / | /
CCOC(=O)c1sc(=S)n(C)c1NC(=O)c1ccccc1C | i | i | i | i | i | / | / | / | / | / | /
COC(=O)C1CCN(C2=C(NS(=O)(=O)c3ccc(Cl)cc3)C(=O)c3ccccc3C2=O)CC1 | i | i | i | i | -6.86* | / | / | / | / | i | i | TRPC4 sel inh 2=80.0%*;TRPC4 spec=-17.9%*;HEK293 MPD ctr 2-1=i;HEK293 MPD ctr-1=-249.5%*
O=C(Cn1c(=O)oc2ccccc21)Nc1ccc(Cl)cc1Cl | i | i | i | i | i | / | / | / | / | / | /
COc1cc(/C=C2/C(=N)N3N=C(CC(=O)N4CCOCC4)SC3=NC2=O)ccc1OCc1ccc(F)cc1 | i | i | i | i | i | / | / | / | / | / | /
COc1ccc(OC)c2c(C)cc(NCCN3CCOCC3)nc12 | i | i | i | i | -8.88* | -276.5%* | 69.5%* | -36.5%* | 67.5%* | 72.5%* | i
COc1cccc(CNc2cnc3ccccc3c2)c1O | i | i | i | i | i | / | / | / | / | / | /
COc1cccc(C(=O)C2CCCN(Cc3cccn3-c3ccccn3)C2)c1 (configuration not stated) | i | i | -7* | i | -5.92* | 145.5%* | i | 14.0%* | 84.5%* | 59.5%* | /
O=Nc1c(O)n(Cc2ccccc2)c2ccccc12 | i | i | i | i | i | / | / | / | / | / | /
COC(=O)c1ccc(C(=O)N=c2sccn2C)cc1 | i | i | i | i | i | / | / | / | / | / | /
CCOc1ccc(N(C(=O)Cn2nnc3ccccc32)C(C(=O)NC(C)(C)CC)c2cccn2C)cc1 (configuration not stated) | i | i | i | i | i | / | / | / | / | / | /
CC(C(=O)N1CCN(c2ccc(Cl)cc2)CC1)c1ncc(C(F)(F)F)cc1Cl (configuration not stated) | i | i | i | i | i | / | / | / | / | / | /
O=C(CNCC1CCCO1)Nc1ccc(N2CCCCCC2)cc1 (configuration not stated) | i | i | i | i | -6.28* | i | i | -16.0%* | 33.0%* | i | i
CN1CCN(c2nc(-c3cccs3)nc3ccccc23)CC1 | i | i | i | i | -8.25* | / | / | / | / | 68.7%* | i | TRPC4 sel inh 2=32.5%*;TRPC4 spec=-28.1%*;HEK293 MPD ctr 2-1=i;HEK293 MPD ctr-1=-344.5%*
CC(=O)Nc1cccc(N=NN2CCCCC2)c1 | i | i | i | i | i | / | / | / | / | / | /
CNC(=O)c1cc2c(=O)n3cccc(C)c3nc2n(C(C)C)c1=N | i | i | i | i | -11.6* | -209.0%* | 121.0%* | -40.5%* | 66.0%* | 82.0%* | i
CSC1=NCCN1C(=O)c1c(-c2c(F)cccc2Cl)noc1C | i | i | i | i | i | / | / | / | / | / | /
O=c1c2ccccc2cnn1Cc1n[nH]c(=S)n1-c1ccccc1 | i | i | i | i | i | / | / | / | / | / | /
COC(=O)c1ccc(CNC(=O)C2CCC(=O)N(CCc3ccccc3)C2)cc1 (configuration not stated) | i | i | i | i | i | / | / | / | / | / | /
COC(=O)c1c(-c2ccc3ccccc3c2)csc1NC(=O)Cc1ccc(OC)c(OC)c1 | i | i | i | i | -5.75* | i | i | i | i | i | i
CCC(=O)N1CCN(CCN=CC2=C(O)CC(C)(C)CC2=O)CC1 | i | i | i | i | i | / | / | / | / | / | /
COc1ccc(-n2nc(C(=O)c3cccs3)cc(-c3nc4ccccc4[nH]3)c2=N)cc1 | i | i | i | i | -9.74* | / | / | / | / | 60.6%* | i | TRPC4 sel inh 2=46.0%*;TRPC4 spec=-21.9%*;HEK293 MPD ctr 2-1=37.0%*;HEK293 MPD ctr-1=-238.5%*

High-throughput results from PubChem.
